Results reported in ChEMBL document CHEMBL2010709, “Pinophilins A and B, inhibitors of mammalian A-, B-, and Y-family DNA polymerases and human cancer cell proliferation” (J Nat Prod, 2012).
Active and inactive are the calls of the source. No cut-off for these calls is given here.

Columns and labels:
[1] = Non-competitive inhibition of calf DNA polymerase alpha using ploy(dA)/oligo(dT)18 as substrate by Dixon plot analysis; parameters: species or system Bos taurus
Outline: (§1)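 Kinetics ran in the standard pol assay at 37 °C for 60 min. Either poly(dA)/oligo(dT)18 (A/T = 2/1) or dTTP was varied, with inhibitor at 0, 10, 20 and 30 μM. Km and Vmax came from Lineweaver–Burk plots and Ki from Dixon plots. Pol α was purified from calf thymus by immunoaffinity chromatography.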

Bos taurus [2] = organism: Bos taurus; test: Competitive inhibition of calf DNA polymerase alpha using dTTP as substrate up to 30 uM by Lineweaver-Burk plot analysis; outline: as §1
DNA polymerase kappa [3] = biological target: T1, DNA polymerase kappa (Homo sapiens, UniProt Q9UBT6); test: Competitive inhibition of human C-terminal-His6-tagged DNA polymerase kappa expressed in Escherichia coli using dTTP as substrate by Dixon plot analysis; outline: as §1
T1 sequence (Q9UBT6 whole entry): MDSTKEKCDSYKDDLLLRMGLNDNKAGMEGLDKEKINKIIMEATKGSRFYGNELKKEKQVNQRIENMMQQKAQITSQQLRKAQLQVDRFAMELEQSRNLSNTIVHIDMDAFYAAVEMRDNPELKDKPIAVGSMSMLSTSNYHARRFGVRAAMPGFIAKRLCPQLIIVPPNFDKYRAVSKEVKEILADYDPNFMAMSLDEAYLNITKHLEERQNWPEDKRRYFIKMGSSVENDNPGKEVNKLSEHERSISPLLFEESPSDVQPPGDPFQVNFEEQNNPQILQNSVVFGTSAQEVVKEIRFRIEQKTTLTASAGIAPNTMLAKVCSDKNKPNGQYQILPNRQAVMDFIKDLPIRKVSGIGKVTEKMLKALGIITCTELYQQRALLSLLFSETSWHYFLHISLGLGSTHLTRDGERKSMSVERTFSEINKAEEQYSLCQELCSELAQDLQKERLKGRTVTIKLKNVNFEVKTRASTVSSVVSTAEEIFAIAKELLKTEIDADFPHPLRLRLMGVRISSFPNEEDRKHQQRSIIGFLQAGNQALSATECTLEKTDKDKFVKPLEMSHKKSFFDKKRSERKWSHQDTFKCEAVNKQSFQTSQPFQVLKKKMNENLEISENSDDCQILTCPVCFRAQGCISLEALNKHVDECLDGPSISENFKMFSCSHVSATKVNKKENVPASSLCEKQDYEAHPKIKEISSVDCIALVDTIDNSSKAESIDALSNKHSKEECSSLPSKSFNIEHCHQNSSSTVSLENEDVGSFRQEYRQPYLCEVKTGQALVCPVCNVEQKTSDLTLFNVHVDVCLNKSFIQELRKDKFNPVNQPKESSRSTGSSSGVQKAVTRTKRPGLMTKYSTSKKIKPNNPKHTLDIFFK

[4] = Competitive inhibition of calf DNA polymerase alpha using dTTP as substrate by Dixon plot analysis; parameters: species or system Bos taurus; outline: as §1
DNA polymerase kappa [5] = biological target: T1, DNA polymerase kappa; test: Non-competitive inhibition of human C-terminal-His6-tagged DNA polymerase kappa expressed in Escherichia coli using ploy(dA)/oligo(dT)18 as substrate by Dixon plot analysis; outline: as §1
Bos taurus [6] = organism: Bos taurus; test: Non-competitive inhibition of calf DNA polymerase alpha using ploy(dA)/oligo(dT)18 as substrate up to 30 uM by Lineweaver-Burk plot analysis; outline: as §1

## C/C=C/C1=CC2=CC(=O)[C@@](C)(OC(=O)c3c(C)cc(O)cc3O)[C@@H](O)[C@@H]2CO1 [PINOPHILIN A]
[1]
  Ki: 13.8 µM
Bos taurus [2]
  inhibition: Active
DNA polymerase kappa [3]
  Ki: 9.85 µM
[4]
  Ki: 9.6 µM
DNA polymerase kappa [5]
  Ki: 18.1 µM
Bos taurus [6]
  inhibition: Active
